Laboratory results reported in ChEMBL document CHEMBL4609978, “Synthesis and evaluation of 2'-dihalo ribonucleotide prodrugs with activity against hepatitis C virus” (Bioorg Med Chem, 2020).
pEC50: −log10 of the molar value.

Columns and labels:
Hepatitis C virus [1] = test: Antiviral activity against HCV genotype 1a H77 infected in human HuH7 replicon cells assessed as inhibition of viral replication after 3 days by luciferase reporter gene assay; assay type: functional, organism-based, Hepacivirus hominis; details: subtype 1a H77, Huh-7, 72 h
Procedure, shortened: (§1)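 Stable subgenomic replicon cell lines (genotype 1a-H77 or 1b-Con1) carrying a luciferase reporter; compounds added in DMEM with 5% FBS, cells incubated 3 days with or without compound, then lysed and luciferase activity read; EC50 from nonlinear regression fit to 4-parameter logistic equation.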

Hepatitis C virus [2] = test: Antiviral activity against HCV genotype 1b Con1 infected in human HuH7 replicon cells assessed as inhibition of viral replication after 3 days by luciferase reporter gene assay; assay type: functional, organism-based, Hepacivirus hominis; details: subtype 1b Con1, Huh-7, 72 h; procedure, shortened: as §1
[3] = Cytotoxicity against human HuH7 cells assessed as reduction in cell viability; assay type: cell-based, Huh-7; details: read-out: TD50 (the source's name)
Hepatitis C virus [4] = test: Potency index, ratio of sofosbuvir EC50 to compound EC50 for HCV genotype 1a H77 infected in human HuH7 replicon cells assessed as inhibition of viral replication after 3 days by luciferase reporter gene assay; assay type: functional, Hepacivirus hominis, subtype 1a H77, Huh-7
Procedure, shortened: (§2)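 Stable subgenomic luciferase-reporter replicon Huh-7 lines, genotype 1a-H77 or 1b-Con1. Test compound and sofosbuvir comparator each run in DMEM with 5% FBS for 3 days. Cells lysed and luciferase activity read. EC50 obtained by nonlinear regression to a 4-parameter logistic equation. Index is sofosbuvir EC50 divided by compound EC50, both from this assay.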

Hepatitis C virus [5] = test: Potency index, ratio of sofosbuvir EC50 to compound EC50 for HCV genotype 1b Con1 infected in human HuH7 replicon cells assessed as inhibition of viral replication after 3 days by luciferase reporter gene assay; assay type: functional, Hepacivirus hominis, subtype 1b Con1, Huh-7; procedure, shortened: as §2
Hepatitis C virus [6] = test: Antiviral activity against HCV genotype 1b Con1 expressing wild type NS5B infected in human HuH7 replicon cells assessed as inhibition of viral replication after 4 days by luciferase reporter gene based assay; assay type: functional, organism-based, Hepacivirus hominis; details: subtype 1b Con1, Huh-7, 96 h
Hepatitis C virus [7] = test: Antiviral activity against HCV genotype 1b Con1 expressing NS5B S282T mutant infected in human HuH7 replicon cells assessed as inhibition of viral replication after 4 days by luciferase reporter gene based assay; assay type: functional, organism-based, Hepacivirus hominis; details: subtype 1b Con1, Huh-7, 96 h
Hepatitis C virus [8] = test: Antiviral activity against HCV genotype 2a expressing wild type NS5B infected in human HuH7 replicon cells assessed as inhibition of viral replication after 4 days by luciferase reporter gene based assay; assay type: functional, organism-based, Hepacivirus hominis; details: subtype 2a, Huh-7, 96 h
Hepatitis C virus [9] = test: Antiviral activity against HCV genotype 2a expressing NS5B S282T mutant infected in human HuH7 replicon cells assessed as inhibition of viral replication after 4 days by luciferase reporter gene based assay; assay type: functional, organism-based, Hepacivirus hominis; details: subtype 2a, Huh-7, 96 h
Hepatitis C virus [10] = test: Antiviral activity against HCV genotype 3a expressing wild type NS5B infected in human HuH7 replicon cells assessed as inhibition of viral replication after 4 days by luciferase reporter gene based assay; assay type: functional, organism-based, Hepacivirus hominis; details: subtype 3a, Huh-7, 96 h
Hepatitis C virus [11] = test: Antiviral activity against HCV genotype 3a expressing NS5B S282T mutant infected in human HuH7 replicon cells assessed as inhibition of viral replication after 4 days by luciferase reporter gene based assay; assay type: functional, organism-based, Hepacivirus hominis; details: subtype 3a, Huh-7, 96 h
Hepatitis C virus [12] = test: Antiviral activity against HCV genotype 4a expressing wild type NS5B infected in human HuH7 replicon cells assessed as inhibition of viral replication after 4 days by luciferase reporter gene based assay; assay type: functional, organism-based, Hepacivirus hominis; details: subtype 4a, Huh-7, 96 h
Hepatitis C virus [13] = test: Antiviral activity against HCV genotype 6a expressing wild type NS5B infected in human HuH7 replicon cells assessed as inhibition of viral replication after 4 days by luciferase reporter gene based assay; assay type: functional, organism-based, Hepacivirus hominis; details: subtype 6a, Huh-7, 96 h
[14] = Prodrug conversion in Beagle dog liver assessed as nucleotide triphosphate level at 5 mg/kg, po administered as single dose measured after 4 hrs by LC-MS/MS analysis; assay type: ADME, organism-based, Canis lupus familiaris; details: in vivo
[15] = Prodrug conversion in Beagle dog liver assessed as nucleotide triphosphate level at 5 mg/kg, po co-dosed with 5 mg/kg sofosbuvir measured after 4 hrs by LC-MS/MS analysis; assay type: ADME, organism-based, Canis lupus familiaris; details: in vivo
Procedure, shortened: (§3)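 Beagle dogs (3 per time point) given single oral prodrug 5 mg/kg in EtOH:PEG-400:Phosal 53 MCT (10:30:60, w/w), cassette-dosed with sofosbuvir 5 mg/kg as internal standard; liver biopsies at 4 or 24 h, flash frozen, triphosphate measured by LC-MS/MS.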

[16] = Prodrug conversion in Beagle dog liver assessed as nucleotide triphosphate level at 5 mg/kg, po administered as single dose measured after 24 hrs by LC-MS/MS analysis; assay type: ADME, organism-based, Canis lupus familiaris; details: in vivo
[17] = Prodrug conversion in Beagle dog liver assessed as nucleotide triphosphate level at 5 mg/kg, po co-dosed with 5 mg/kg sofosbuvir measured after 24 hrs by LC-MS/MS analysis; assay type: ADME, organism-based, Canis lupus familiaris; details: in vivo; procedure, shortened: as §3
[18] = Prodrug conversion in human primary hepatocytes assessed as nucleotide triphosphate level at 100 uM incubated for 4 hrs followed by compound wash-out for 20 hrs and measured following 4 hrs incubation period by LC-MS/MS analysis; assay type: ADME, cell-based, Hepatocyte
Procedure, shortened: (§4)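 Cryopreserved primary human hepatocytes plated ~55,000 viable cells/well on collagen, medium changed after 4–6 h to Williams E maintenance medium with Geltrex 0.35 mg/mL, overnight at 37 °C; prodrug 100 µM for 4 h, then washed; second plate held a further 20 h drug-free; cells washed with ice-cold HBSS, triphosphate measured by LC-MS/MS at 4 or 24 h.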

[19] = Prodrug conversion in human primary hepatocytes assessed as nucleotide triphosphate level at 100 uM incubated for 4 hrs and followed by compound washout for 20 hrs and measured following 24 hrs incubation period by LC-MS/MS analysis; assay type: ADME, cell-based, Hepatocyte; procedure, shortened: as §4
[20] = Unbound drug level in dog plasma; assay type: ADME, cell-free, Canis lupus familiaris
[21] = Unbound drug level in human plasma; assay type: ADME, cell-free
[22] = Intrinsic clearance in dog hepatocytes; assay type: ADME, cell-based, Canis lupus familiaris, Hepatocyte; details: read-out: CLH (converted)
[23] = Prodrug conversion in Beagle dog liver assessed as nucleotide triphosphate level at 5 mg/kg, po qd for 4 days and measured at 24 hrs post-last dose by LC-MS/MS analysis; assay type: ADME, organism-based, Canis lupus familiaris; details: in vivo
[24] = Prodrug conversion in Beagle dog liver assessed as nucleotide triphosphate level at 5 mg/kg, po qd for 4 days co-dosed with 5 mg/kg sofosbuvir and measured at 24 hrs post-last dose by LC-MS/MS analysis; assay type: ADME, organism-based, Canis lupus familiaris; details: in vivo
Procedure, shortened: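 Beagle dogs (3 per time point) dosed orally once daily for 4 days with prodrug (1 or 5 mg/kg) in EtOH:PEG-400:Phosal 53 MCT (10:30:60, w/w) together with sofosbuvir 5 mg/kg; liver biopsy 24 h after final dose, flash frozen, triphosphate by LC-MS/MS.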

[25] = Distribution coefficient, logD of compound by HT-LCMS analysis; assay type: physicochemical; details: octanol/water
[26] = Aqueous solubility of compound in pH 7.4 phosphate buffer; assay type: physicochemical
[27] = Stability in dog plasma assessed as parent compound remaining after 4 hrs; assay type: ADME, cell-free, Canis lupus familiaris; details: read-out: Stability
Procedure, shortened: (§5)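 Prodrug incubated 4 h at 37 °C in dog or human plasma; result given as percent parent remaining.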

[28] = Stability in human plasma assessed as parent compound remaining after 4 hrs; assay type: ADME, cell-free; details: read-out: Stability; procedure, shortened: as §5
[29] = Intrinsic clearance in human hepatocytes; assay type: ADME, cell-based, Hepatocyte; details: read-out: CLH (converted)

CC(C)OC(=O)[C@H](C)N[P@](=O)(OC[C@H]1O[C@@H](n2ccc(=O)[nH]c2=O)[C@@](F)(Cl)[C@@H]1O)Oc1ccccc1
pEC50 (Hepatitis C virus [1]): 7.28 | pEC50 (Hepatitis C virus [2]): 7.21 | CC50 [3]: 11000 nM | Ratio EC50 (Hepatitis C virus [4]): 3 - 4 | Ratio EC50 (Hepatitis C virus [5]): 3 - 4

CC(C)OC(=O)[C@H](C)N[P@](=O)(OC[C@H]1O[C@@H](n2ccc(=O)[nH]c2=O)C(Cl)(Cl)[C@@H]1O)Oc1ccccc1
pEC50 (Hepatitis C virus [1]): 7.37 | pEC50 (Hepatitis C virus [2]): 7.32 | CC50 [3]: > 100000 nM | Ratio EC50 (Hepatitis C virus [4]): 3 - 4 | Ratio EC50 (Hepatitis C virus [5]): 3 - 4

CC(C)OC(=O)[C@H](C)N[P@](=O)(OC[C@H]1O[C@@H](n2ccc(=O)[nH]c2=O)[C@](F)(Br)[C@@H]1O)Oc1ccccc1
pEC50 (Hepatitis C virus [1]): 5.52 | pEC50 (Hepatitis C virus [2]): 5.60 | CC50 [3]: 26500 nM

CC(C)OC(=O)[C@H](C)N[P@](=O)(OC[C@H]1O[C@@H](n2ccc(=O)[nH]c2=O)[C@](Cl)(Br)[C@@H]1O)Oc1ccccc1
pEC50 (Hepatitis C virus [1]): 6.94 | pEC50 (Hepatitis C virus [2]): 6.83 | CC50 [3]: 80000 nM | pEC50 (Hepatitis C virus [6]): 7.52 | pEC50 (Hepatitis C virus [7]): 6.79 | pEC50 (Hepatitis C virus [8]): 6.73 | pEC50 (Hepatitis C virus [9]): 6.58 | pEC50 (Hepatitis C virus [10]): 7.50 | pEC50 (Hepatitis C virus [11]): 6.85 | pEC50 (Hepatitis C virus [12]): 7.52 | pEC50 (Hepatitis C virus [13]): 7.64 | Drug metabolism [14]: 0.088 µM | Drug metabolism [15]: 1.59 µM | Drug metabolism [16]: 0.049 µM | Drug metabolism [17]: 1.02 µM | Drug metabolism [18]: 110 µM | Drug metabolism [19]: 22 µM | fraction unbound [20]: 0.213 | fraction unbound [21]: 0.113 | CLint scaled [22]: 113 mL/min/kg

CC(C)OC(=O)[C@H](C)N[P@](=O)(OC[C@H]1O[C@@H](n2ccc(=O)[nH]c2=O)[C@](C)(Cl)[C@@H]1O)Oc1ccccc1
pEC50 (Hepatitis C virus [1]): 6.86 | pEC50 (Hepatitis C virus [2]): 6.78 | CC50 [3]: > 100000 nM

CCOC(=O)C(C)(C)N[P@@](=O)(OC[C@H]1O[C@@H](n2ccc(=O)[nH]c2=O)[C@](Cl)(Br)[C@@H]1O)Oc1ccccc1
pEC50 (Hepatitis C virus [1]): 5.57 | pEC50 (Hepatitis C virus [2]): 5.59 | Drug metabolism [14]: 7.21 µM | Drug metabolism [15]: 5.35 µM | Drug metabolism [16]: 2.64 µM | Drug metabolism [17]: 4.03 µM | Drug metabolism [23]: 1.43 µM | Drug metabolism [24]: 6.05 µM | logD [25]: 3.07 | solubility [26]: > 200 µM | remaining at 4 h [27]: 100% | remaining at 4 h [28]: 92% | fraction unbound [20]: 0.187 | fraction unbound [21]: 0.31 | CLint scaled [22]: 98.3 mL/min/kg | CLint scaled [29]: 155 mL/min/kg

CC(C)OC(=O)[C@H](C)N[P@](=O)(OC[C@H]1O[C@@H](n2ccc(=O)[nH]c2=O)C(Br)(Br)[C@@H]1O)Oc1ccccc1
pEC50 (Hepatitis C virus [1]): 6.39 | pEC50 (Hepatitis C virus [2]): 6.28 | CC50 [3]: > 100000 nM
